CC50 and EC90 data for 4 compounds are collected here from ChEMBL document CHEMBL1141159, “Design, synthesis, and antiviral activity of 2'-deoxy-2'-fluoro-2'-C-methylcytidine, a potent inhibitor of hepatitis C virus replication” (2005).

Some results are limits rather than exact numbers.

Common to all, as to format: functional
Assay [1] in a line: Cytotoxic concentration against bovine viral diarrhea virus (BVDV) in MDBK cells. Conditions: Bos taurus. In outline:
(§1)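 Cytotoxicity (CC50) read by MTS colorimetric cell-proliferation assay after 4 days of compound exposure.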

Assay [2] is described as follows: Effective concentration required to reduce cytopathic effects caused by bovine viral diarrhea virus (BVDV) in MDBK cells by 90%. Conditions: Bos taurus. For orientation: Protection from cytopathic effect is a common read-out in antiviral testing.
In assay [3] the test system is Huh-7. Briefly: Cytotoxic concentration against HCV replication RNA levels in Huh7 cells determined by HCV replicon assay. Conditions: Homo sapiens. A digest of the protocol: as §1
The test system of assay [4] is Huh-7. Put plainly: Effective concentration required to reduce HCV replication RNA levels in Huh7 cells by 90% determined by HCV replicon assay. As to conditions: Homo sapiens. In outline:
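Subgenomic HCV replicon cells were treated with compound, and HCV RNA was quantified by real-time quantitative RT-PCR to derive the concentration giving 90% reduction.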
A general note: Replicon systems follow genome replication, usually without infectious particles.

In general, CC50 refers to the concentration that lowers cell viability or growth by half. High values mean lower toxicity to the cells, low ones greater toxicity to the cells. As usually defined, the EC90 is the point of the concentration-response curve where the effect stands at 90%. Read a high EC90 as weaker potency. `Nc1ccn([C@@H]2O[C@H](CO)[C@@H](O)[C@@H]2F)c(=O)n1`: the CC50 (in assay [1]; with Huh-7 [3]) was > 100 µM in each case. In addition, the figures for the EC90 (in assay [2]; in the assay on Huh-7 [4]) were > 100 µM and 6.5 µM, respectively.
For the compound `C[C@@]1(F)[C@H](O)[C@@H](CO)O[C@H]1n1ccc(=O)[nH]c1=O`, the CC50 (in assay [1]; in the assay on Huh-7 [3]) was > 100 µM in each case. The EC90 (in assay [2]; with Huh-7 [4]) was > 100 µM in each case.
Take `C[C@@]1(O)[C@H](O)[C@@H](CO)O[C@H]1n1ccc(N)nc1=O`: the CC50 (in assay [1]; in the assay with Huh-7 [3]) was > 100 µM in each case. Besides, the EC90 in assay [2] stood at 2.3 µM; in the assay with Huh-7 [4] it was 19 µM.
Regarding `C[C@@]1(F)[C@H](O)[C@@H](CO)O[C@H]1n1ccc(N)nc1=O`, the cytotoxic concentration (CC50) (in assay [1]; in the assay on Huh-7 [3]) was > 100 µM in each case. The results for the EC90 (in assay [2]; with Huh-7 [4]) were > 100 µM and 5.4 µM, respectively.
